PLC-gamma1 inh = blocks human PLC-gamma1 enzyme activity. P19174. purified PLC-gamma1, fluorogenic substrate, fluorescence. inhibition, % at 12.2 µM. hit rate 0.84% among 370,000. AID 720700; in the data active = inhibition above about 9.5%
KLK7 zymogen act = proKLK7 (human) activation, primary screen; activation, % at 7 µM; P49862; purified proKLK7, EDANS-DABCYL substrate fluorescence; 100% is mature enzyme control, 0% vehicle; hit rate 0.9% among 370,000; AID 652039;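 active = activation above the mean of all tested compounds plus 3 SD, computed per campaign excluding outliers beyond control limits, cut at about 13% in these data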
Target sequence (P49862 whole entry, looked up): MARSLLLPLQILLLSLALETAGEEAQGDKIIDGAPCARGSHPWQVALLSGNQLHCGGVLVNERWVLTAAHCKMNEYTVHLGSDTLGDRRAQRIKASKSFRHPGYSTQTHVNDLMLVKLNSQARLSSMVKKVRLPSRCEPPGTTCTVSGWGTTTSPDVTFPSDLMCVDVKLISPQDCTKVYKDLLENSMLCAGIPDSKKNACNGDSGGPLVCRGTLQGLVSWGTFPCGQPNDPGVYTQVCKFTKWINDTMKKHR
DDE Tn6 FP inh = inhibitors of Tn6 peptide binding to human fibrin DD(E); P02675; Fibrin DD(E) TRITC-Tn6 fluorescence polarization displacement; inhibition, % at 8.3 µM; hit rate 0.21% among 370,000;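 active = inhibition above a per-campaign cutoff: mean of compounds within control limits plus 3 SD, cut at about 15% in these data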
Target sequence (P02675 whole entry, looked up): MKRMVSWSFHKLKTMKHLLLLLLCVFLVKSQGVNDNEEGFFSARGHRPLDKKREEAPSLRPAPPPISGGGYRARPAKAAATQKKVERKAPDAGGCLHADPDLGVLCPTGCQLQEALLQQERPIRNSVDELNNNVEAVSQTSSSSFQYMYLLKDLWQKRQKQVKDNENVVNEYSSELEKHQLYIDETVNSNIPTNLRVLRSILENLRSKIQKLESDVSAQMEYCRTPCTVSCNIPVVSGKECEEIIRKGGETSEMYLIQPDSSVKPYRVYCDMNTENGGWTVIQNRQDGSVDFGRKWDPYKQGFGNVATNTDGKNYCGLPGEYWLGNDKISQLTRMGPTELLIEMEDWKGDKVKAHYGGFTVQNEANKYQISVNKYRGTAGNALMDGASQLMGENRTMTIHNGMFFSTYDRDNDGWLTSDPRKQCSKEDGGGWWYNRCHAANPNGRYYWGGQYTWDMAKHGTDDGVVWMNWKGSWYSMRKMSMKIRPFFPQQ
PLCb3 inh = blocks human PLC-beta3 enzyme activity; inhibition, % at 12.2 µM; Q01970; Purified PLC-beta3, fluorogenic substrate, fluorescence; hit rate 0.18% among 370,000; AID 720704; in the data active = inhibition above about 11%
DDE Tn7 FP inh = disrupts Tn7 cyclic peptide binding to fibrin D-Dimer-E complex | P02675 | FP displacement of FITC-Tn7 peptide from fibrin DD(E); 0% = median of compound wells per plate | inhibition, % at 8.3 µM | hit rate 0.13% among 370,000 | AID 720508;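 active = inhibition above the mean of compounds falling within the control limits plus 3 SD of them, cut at about 14% in these data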
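Test system – human fibrin DD(E) · Times – 10 min preincubation, 3 h with tracer, room temperature · Detection – fluorescence polarization of the labelled Tn7 tracer · Measure – percent inhibition normalized to high-control wells · Benchmarks – high control wells with 10 µM unlabelled Aha-Tn7 peptide (full inhibition) · Repeats – singlicate testing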
CendR NRP1 mod = NRP-1/CendR interaction modulation | inhibition, % at 25 µM | hit rate 0.85% among 360,000 | FAM-RPARPAR peptide binding to NRP-1, fluorescence polarization | AID 602438 | O14786;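 active = inhibition or corrected inhibition above about 18%, plus a signal ratio from 0.5 to 1.5, limit read from the data, passing the limit was not always enough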
KLK7 act conf = confirmation of human kallikrein-7 zymogen activators | shares compounds with KLK7 zymogen act | purified proKLK7, EDANS-DABCYL substrate fluorescence; scaled: vehicle 0, mature enzyme 100 | activation, % at 7 µM | hit rate 68% among 3,200 | AID 686949;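 active = activation, as change over the incubation, above the mean of all tested compounds plus 3 SD, cut at about 13% in these data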
EDANS-DABCYL int = optically interferes with EDANS-DABCYL signal, flagging KLK7 hits; activation, % at 7 µM; hit rate 80% among 3,200; shares compounds with KLK7 zymogen act; EDANS-DABCYL substrate fluorescence interference, no enzyme, 4 h; solvent 0%, active enzyme control 100%;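 active = activation above the all-compound mean plus 3 SD, ignoring values outside control-based bounds, cut at about 4.8% in these data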;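 also: value is the 4 h activation minus the activation read at time zero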
DDE Tn7 confirm = DD(E)-Tn7 binding inhibition, FP confirmation. shares compounds with DDE Tn7 FP inh. FP displacement of TRITC-Tn7 peptide from DD(E); 0% set at plate's compound-well median. inhibition, % at 8.3 µM. hit rate 5% among 460;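 active = inhibition above the campaign cutoff, the mean of compounds within control limits plus 3 SD, cut at about 14% in these data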;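 also: displacers lower polarization since freed probe rises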
Tn7 DDE ctr = counter-screen for inhibitors of Tn7 peptide binding to fibrin DD(E); shares compounds with DDE Tn7 FP inh; TRITC-Tn7 probe displacement, fluorescence polarization; inhibition, % at 8.3 µM; hit rate 3% among 460;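 active = inhibition above the cutoff, the mean of compounds lying between the control bounds plus 3 SD of those compounds, cut at about 17% in these data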
DDE Tn6 FP ctr = counter-screen for inhibitors of Tn6 peptide binding to fibrin DD(E); shares compounds with DDE Tn6 FP inh; TRITC-Tn6 fluorescence polarization displacement; 0% = median of compound wells, not DMSO; inhibition, % at 8.3 µM; hit rate 2% among 680;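 active = inhibition above the mean of test compounds lying between the control limits plus 3 SD of those, cut at about 14% in these data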
DDE Tn6 confirm = confirmation of inhibitors of Tn6 binding to human fibrin DD(E); shares compounds with DDE Tn6 FP inh; FP displacement of TRITC-Tn6 peptide from DD(E); 0% = per-plate median of test wells; inhibition, % at 8.3 µM; hit rate 10% among 680; AID 720631;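 active = inhibition above the mean of compounds lying within the control limits plus 3 SD, cut at about 16% in these data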
Numbers stand for hits. This is a sample that favours compounds with a hit; in the whole collection about 3% have one here.

How did COCCNC(=O)COC(=O)c1ccc(S(=O)(=O)N2CCOCC2)cc1 do in these assays?
PLC-gamma1 inh: inactive; KLK7 zymogen act: inactive; DDE Tn6 FP inh: inactive; PLCb3 inh: inactive; DDE Tn7 FP inh: 16.2; CendR NRP1 mod: inactive; DDE Tn7 confirm: inactive; Tn7 DDE ctr: inactive

Results for CCOP(=O)(c1ccccc1)C(O)c1ccc([N+](=O)[O-])cc1 (configuration not stated) ?
PLC-gamma1 inh: inactive; KLK7 zymogen act: inactive; DDE Tn6 FP inh: inactive; PLCb3 inh: inactive; DDE Tn7 FP inh: 16.3; CendR NRP1 mod: inactive; DDE Tn7 confirm: inactive; Tn7 DDE ctr: inactive

How did CCOC(=O)C1(C)C(=O)CC2c3nc4ccccc4cc3CN2C1=O (configuration not stated) do in these assays?
PLC-gamma1 inh: inactive; KLK7 zymogen act: 20; DDE Tn6 FP inh: 75; PLCb3 inh: inactive; DDE Tn7 FP inh: inactive; CendR NRP1 mod: inactive; KLK7 act conf: inactive; EDANS-DABCYL int: inactive; DDE Tn6 FP ctr: inactive; DDE Tn6 confirm: 47

How did COC(=O)C(CCSC)NC(=O)c1cc2c(n(-c3ccccc3)c1=O)CCCC2=O (configuration not stated) do in these assays?
PLC-gamma1 inh: inactive; KLK7 zymogen act: inactive; DDE Tn6 FP inh: inactive; PLCb3 inh: inactive; DDE Tn7 FP inh: 15; CendR NRP1 mod: inactive; DDE Tn7 confirm: inactive; Tn7 DDE ctr: inactive

How did C/C(=N\N1CCN(Cc2ccc(Cl)cc2)CC1)c1ccc([N+](=O)[O-])cc1 do in these assays?
PLC-gamma1 inh: inactive; KLK7 zymogen act: inactive; DDE Tn6 FP inh: inactive; PLCb3 inh: inactive; DDE Tn7 FP inh: 15.4; CendR NRP1 mod: inactive; DDE Tn7 confirm: inactive; Tn7 DDE ctr: inactive

What do the screens show for `CCC1(C)NC(=O)N(CC(=O)N2N=C(c3ccccc3)CC2c2ccc(OC)cc2)C1=O` (configuration not stated)?
PLC-gamma1 inh: inactive; KLK7 zymogen act: inactive; DDE Tn6 FP inh: inactive; PLCb3 inh: inactive; DDE Tn7 FP inh: 16.5; CendR NRP1 mod: inactive; DDE Tn7 confirm: inactive; Tn7 DDE ctr: inactive

How did C[N+]1=C2N[C@@H](c3ccccc3)CC(=O)N2/C(=C\c2ccccc2)[C@@H]1Cc1ccccc1 do in these assays?
PLC-gamma1 inh: inactive; DDE Tn6 FP inh: inactive; PLCb3 inh: inactive; DDE Tn7 FP inh: inactive

Results for COc1ccc(CCNC(=O)CC2SC(=NCc3ccccc3)NC2=O)cc1 (configuration not stated) ?
PLC-gamma1 inh: inactive; KLK7 zymogen act: inactive; DDE Tn6 FP inh: inactive; PLCb3 inh: inactive; DDE Tn7 FP inh: 14.5; CendR NRP1 mod: inactive; DDE Tn7 confirm: inactive; Tn7 DDE ctr: inactive

How did COc1ccc2c(c1)CN1CN(Cc3ccc(F)cc3)S(=O)(=O)CC21 (configuration not stated) do in these assays?
PLC-gamma1 inh: inactive; KLK7 zymogen act: inactive; DDE Tn6 FP inh: inactive; PLCb3 inh: inactive; DDE Tn7 FP inh: inactive

Results for COc1cccc(CNC(=O)c2ccc(S(=O)(=O)N3CCOCC3)cc2)c1 ?
PLC-gamma1 inh: inactive; KLK7 zymogen act: inactive; DDE Tn6 FP inh: inactive; PLCb3 inh: inactive; DDE Tn7 FP inh: inactive; CendR NRP1 mod: inactive

What do the screens show for `COc1ccc(/C(C)=N/NC(=O)c2cc(-c3cccnc3)nc3ccccc23)cc1`?
PLC-gamma1 inh: inactive; KLK7 zymogen act: inactive; DDE Tn6 FP inh: inactive; PLCb3 inh: inactive; DDE Tn7 FP inh: inactive; CendR NRP1 mod: inactive

How did O=C(O)c1cc(NCc2cccs2)ccc1N1CCOCC1 do in these assays?
PLC-gamma1 inh: inactive; KLK7 zymogen act: inactive; DDE Tn6 FP inh: inactive; PLCb3 inh: inactive; DDE Tn7 FP inh: inactive; CendR NRP1 mod: inactive

How did Cc1cc(-c2ccc(C(C)C)c(S(=O)(=O)Nc3ccccn3)c2)on1 do in these assays?
PLC-gamma1 inh: inactive; KLK7 zymogen act: inactive; DDE Tn6 FP inh: inactive; PLCb3 inh: inactive; DDE Tn7 FP inh: 17.6; CendR NRP1 mod: inactive; DDE Tn7 confirm: inactive; Tn7 DDE ctr: inactive

Results for C=CCNC(=O)N1CCC(c2nc3ccc(Cl)cc3[nH]2)CC1 ?
PLC-gamma1 inh: inactive; KLK7 zymogen act: inactive; DDE Tn6 FP inh: inactive; PLCb3 inh: inactive; DDE Tn7 FP inh: inactive

How did CN(C)C(=O)c1cccc(-c2cnc3c(NC=O)cc(-c4ccccc4N(C)C)cn23)c1 do in these assays?
PLC-gamma1 inh: inactive; KLK7 zymogen act: 105; DDE Tn6 FP inh: 31; PLCb3 inh: inactive; DDE Tn7 FP inh: inactive; CendR NRP1 mod: inactive; KLK7 act conf: 217; EDANS-DABCYL int: 237; DDE Tn6 FP ctr: inactive; DDE Tn6 confirm: inactive

How did Cc1ccc(S(=O)(=O)C(C#N)c2nc3ccccc3nc2N2CCCC2)cc1 (configuration not stated) do in these assays?
PLC-gamma1 inh: inactive; KLK7 zymogen act: inactive; DDE Tn6 FP inh: inactive; PLCb3 inh: inactive; DDE Tn7 FP inh: 15.5; CendR NRP1 mod: inactive; DDE Tn7 confirm: inactive; Tn7 DDE ctr: inactive

Results for CC(SC1=Nc2ccccc2C2CC=NN12)C(=O)NC1(C#N)CCCCC1 (configuration not stated) ?
PLC-gamma1 inh: inactive; KLK7 zymogen act: inactive; DDE Tn6 FP inh: inactive; PLCb3 inh: inactive; DDE Tn7 FP inh: inactive; CendR NRP1 mod: inactive

What do the screens show for `CCC[C@H]1[C@@H](NC(=O)C2CCCCC2)CC[C@@]23CCCN2C(=O)CCC[C@@H]13`?
PLC-gamma1 inh: inactive; DDE Tn6 FP inh: inactive; PLCb3 inh: inactive; DDE Tn7 FP inh: inactive

How did CCCCC(CC)Cn1c(N)c(C#N)c2nc3ccccc3nc21 (configuration not stated) do in these assays?
PLC-gamma1 inh: inactive; KLK7 zymogen act: inactive; DDE Tn6 FP inh: inactive; PLCb3 inh: inactive; DDE Tn7 FP inh: inactive; CendR NRP1 mod: inactive
